Activity calls are given as the source filed them. No cut-off for these calls is given here.
Columns and labels:
Mus musculus [1] = assay: Anticonvulsant activity in ip dosed albino Carworth Farms No.1 mouse assessed as time needs to show peak effect for electric-current for 3 secs-induced seizure after 0.25 hrs by 6Hz minimal clonic seizure test; format: functional
[2] = Neurotoxicity in ip dosed albino Carworth Farms No.1 mouse assessed as motor impairment after 0.25 hrs by rotarod test; format: toxicity, organism-based; details: Carworth Farms No.1 (albino), in vivo
How it was run: (§1)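 Mouse quantification at the time of peak effect, compound given i.p. in 0.5% methylcellulose. Groups of at least eight mice received varied doses until at least two points fell between 100 and 0% response. PI = TD50/ED50 MES.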

[3] = Neurotoxicity in po dosed albino Sprague-Dawley rat assessed as motor impairment after 0.25 hrs by rotarod test; format: toxicity, organism-based; details: in vivo
How it was run: (§2)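 Rats dosed orally, compound in 0.5% methylcellulose. MES at 150 mA, 60 Hz, 0.2 s; scMET with pentylenetetrazole 70 mg/kg s.c. plus 30 min observation; rotorod for toxicity.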

Mus musculus [4] = assay: Anticonvulsant activity in ip dosed albino Carworth Farms No.1 mouse assessed as protection against maximal electroshock-induced seizure after 0.25 hrs; format: functional; details: albino Carworth Farms No.1, ip
How it was run: as §1, with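 “response. ED50 (MES, scMET) and TD50 (rotorod) with 95% CI by probit analysis (Finney).” for “response.”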

Rattus norvegicus [5] = assay: Anticonvulsant activity in po dosed Sprague-Dawley rat assessed as time needs to show peak effect for protection against subcutaneous metrazol-induced seizure after 0.25 hrs; format: functional; how it was run: as §2
Mus musculus [6] = assay: Anticonvulsant activity in ip dosed albino Carworth Farms No.1 mouse assessed as protection against electric-current for 3 secs-induced seizure after 0.25 hrs by 6Hz minimal clonic seizure test; format: functional; details: albino Carworth Farms No.1, ip
Mus musculus [7] = assay: Anticonvulsant activity in ip dosed albino Carworth Farms No.1 mouse assessed as time needs to show peak effect for protection against subcutaneous metrazol-induced seizure; format: functional
Rattus norvegicus [8] = assay: Anticonvulsant activity in po dosed albino Sprague-Dawley rat assessed as protection against maximal electroshock-induced seizure after 0.25 hrs; format: functional; how it was run: as §2
Mus musculus [9] = assay: Anticonvulsant activity in albino Carworth Farms No.1 mouse assessed as protection against subcutaneous metrazol-induced seizure at 300 mg/kg, ip after 4 hrs; format: functional, organism-based; design: dose 300 mg/kg
How it was run: (§3)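 Mouse scMET test. Compound given i.p. (30, 100 or 300 mg/kg) in 0.5% methylcellulose. Pentylenetetrazole 85 mg/kg (CD97) given s.c. at 0.5 or 4 h, then mice observed for 30 min. Protection is absence of clonic spasms; scored as protected/tested.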

Mus musculus [10] = assay: Neurotoxicity in albino Carworth Farms No.1 mouse assessed as motor impairment at 100 mg/kg, ip after 4 hrs by rotarod test; format: toxicity, organism-based; design: dose 100 mg/kg, route intraperitoneal; details: in vivo
How it was run: (§4)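 Rotorod neurotoxicity in mice at 6 r.p.m. Compound given i.p. (30, 100, 300 mg/kg) in 0.5% methylcellulose; tested at 30 min and 4 h. Impairment is inability to keep equilibrium on the rod for a given time; scored as impaired/tested.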

Mus musculus [11] = assay: Anticonvulsant activity in albino Carworth Farms No.1 mouse assessed as protection against subcutaneous metrazol-induced seizure at 100 mg/kg, ip after 4 hrs; format: functional, organism-based; design: dose 100 mg/kg; how it was run: as §3
Mus musculus [12] = assay: Neurotoxicity in albino Carworth Farms No.1 mouse assessed as motor impairment at 300 mg/kg, ip after 0.5 hrs by rotarod test; format: toxicity, organism-based; design: dose 300 mg/kg, route intraperitoneal; details: in vivo; how it was run: as §4
Mus musculus [13] = assay: Toxicity in albino Carworth Farms No.1 mouse maximal electroshock-induced seizure model assessed as death following tonic extension at 100 mg/kg, ip after 4 hrs; format: organism-based; design: dose 100 mg/kg, route intraperitoneal; details: in vivo
How it was run: (§5)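 Mice (18–25 g) were given 30, 100 or 300 mg/kg i.p. in 0.5% (v/v) aqueous methylcellulose. They were tested at 30 min and 4 h with a corneal electroshock (50 mA, 60 Hz, 0.2 s) through electrodes wetted with 0.5% butacaine hemisulphate in 0.9% NaCl. Protection was abolition of hindlimb tonic extension; death following tonic extension was noted per animals tested.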

Mus musculus [14] = assay: Toxicity in albino Carworth Farms No.1 mouse maximal electroshock-induced seizure model assessed as death following tonic extension at 30 mg/kg, ip after 0.5 hrs; format: organism-based; design: dose 30 mg/kg, route intraperitoneal; details: in vivo; how it was run: as §5
Mus musculus [15] = assay: Anticonvulsant activity in albino Carworth Farms No.1 mouse assessed as protection against subcutaneous metrazol-induced seizure at 300 mg/kg, ip after 0.5 hrs; format: functional, organism-based; design: dose 300 mg/kg; how it was run: as §3
Mus musculus [16] = assay: Anticonvulsant activity in albino Carworth Farms No.1 mouse assessed as protection against maximal electroshock-induced seizure at 300 mg/kg, ip after 0.5 hrs; format: functional, organism-based; design: dose 300 mg/kg
How it was run: (§6)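 Mouse MES test with compound given i.p. (30, 100 or 300 mg/kg) in 0.5% methylcellulose; tested at 0.5 and 4 h. Corneal stimulus of 50 mA at 60 Hz for 0.2 s, electrodes primed with 0.5% butacaine in 0.9% NaCl. Protection is abolition of hindlimb tonic extension; scored as protected/tested.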

Mus musculus [17] = assay: Anticonvulsant activity in albino Carworth Farms No.1 mouse assessed as protection against maximal electroshock-induced seizure at 300 mg/kg, ip after 4 hrs; format: functional, organism-based; design: dose 300 mg/kg; how it was run: as §6
Mus musculus [18] = assay: Neurotoxicity in albino Carworth Farms No.1 mouse assessed as motor impairment at 300 mg/kg, ip after 4 hrs by rotarod test; format: toxicity, organism-based; design: dose 300 mg/kg, route intraperitoneal; details: in vivo; how it was run: as §4
Mus musculus [19] = assay: Anticonvulsant activity in albino Carworth Farms No.1 mouse assessed as protection against maximal electroshock-induced seizure at 100 mg/kg, ip after 0.5 hrs; format: functional, organism-based; design: dose 100 mg/kg; how it was run: as §6
Mus musculus [20] = assay: Neurotoxicity in albino Carworth Farms No.1 mouse assessed as motor impairment at 30 mg/kg, ip after 4 hrs by rotarod test; format: toxicity, organism-based; design: dose 30 mg/kg, route intraperitoneal; details: in vivo; how it was run: as §4
Mus musculus [21] = assay: Anticonvulsant activity in albino Carworth Farms No.1 mouse assessed as protection against subcutaneous metrazol-induced seizure at 30 mg/kg, ip after 4 hrs; format: functional, organism-based; design: dose 30 mg/kg; how it was run: as §3
Mus musculus [22] = assay: Anticonvulsant activity in albino Carworth Farms No.1 mouse assessed as protection against maximal electroshock-induced seizure at 30 mg/kg, ip after 4 hrs; format: functional, organism-based; design: dose 30 mg/kg; how it was run: as §6
Mus musculus [23] = assay: Neurotoxicity in albino Carworth Farms No.1 mouse assessed as motor impairment at 30 mg/kg, ip after 0.5 hrs by rotarod test; format: toxicity, organism-based; design: dose 30 mg/kg, route intraperitoneal; details: in vivo; how it was run: as §4
Mus musculus [24] = assay: Anticonvulsant activity in albino Carworth Farms No.1 mouse assessed as protection against maximal electroshock-induced seizure at 100 mg/kg, ip after 4 hrs; format: functional, organism-based; design: dose 100 mg/kg; how it was run: as §6
Mus musculus [25] = assay: Anticonvulsant activity in albino Carworth Farms No.1 mouse assessed as protection against maximal electroshock-induced seizure at 30 mg/kg, ip after 0.5 hrs; format: functional, organism-based; design: dose 30 mg/kg; how it was run: as §6
Mus musculus [26] = assay: Anticonvulsant activity in albino Carworth Farms No.1 mouse assessed as protection against subcutaneous metrazol-induced seizure at 30 mg/kg, ip after 0.5 hrs; format: functional, organism-based; design: dose 30 mg/kg; how it was run: as §3
Mus musculus [27] = assay: Anticonvulsant activity in albino Carworth Farms No.1 mouse assessed as protection against subcutaneous metrazol-induced seizure at 100 mg/kg, ip after 0.5 hrs; format: functional, organism-based; design: dose 100 mg/kg; how it was run: as §3
Mus musculus [28] = assay: Neurotoxicity in albino Carworth Farms No.1 mouse assessed as motor impairment at 100 mg/kg, ip after 0.5 hrs by rotarod test; format: toxicity, organism-based; design: dose 100 mg/kg, route intraperitoneal; details: in vivo; how it was run: as §4

Q: Which results are given for `CCC1(C)CC(=O)NC1=O` (stereo not drawn) [ETHOSUXIMIDE]?
A: Time (Mus musculus [1]): 0.25 h; TD50 at 0.25 h [2]: 341 mg/kg; TD50 at 0.25 h [3]: > 500 mg/kg; ED50 (Mus musculus [4]): > 500 mg/kg; Time (Rattus norvegicus [5]): 0.25 h; ED50 (Mus musculus [6]): 167 mg/kg; Time (Mus musculus [7]): 0.25 h; ED50 (Rattus norvegicus [8]): > 500 mg/kg

Q: With `C[C@H]1C(=O)NC(=O)[C@@H]2CCCN12` as the compound, how does the Activity (Mus musculus [9]) read?
A: inactive

Q: What about the Activity (Mus musculus [10]) of the same compound?
A: Toxic

Q: And the Activity (Mus musculus [11])?
A: inactive

Q: What about the Activity (Mus musculus [12]) of the same compound?
A: Non-toxic

Q: What about the Activity (Mus musculus [13]) of the same compound?
A: Toxic

Q: What about the Activity (Mus musculus [14]) of the same compound?
A: Toxic

Q: And the Activity (Mus musculus [15])?
A: inactive

Q: And the Activity (Mus musculus [16])?
A: inactive

Q: And the Activity (Mus musculus [17])?
A: inactive

Q: And the Activity (Mus musculus [18])?
A: Non-toxic

Q: And the Activity (Mus musculus [19])?
A: inactive

Q: And the Activity (Mus musculus [20])?
A: Non-toxic

Q: And the Activity (Mus musculus [21])?
A: inactive

Q: What about the Activity (Mus musculus [22]) of the same compound?
A: inactive

Q: What about the Activity (Mus musculus [23]) of the same compound?
A: Non-toxic

Q: And the Activity (Mus musculus [24])?
A: inactive

Q: What about the Activity (Mus musculus [25]) of the same compound?
A: inactive

Q: And the Activity (Mus musculus [26])?
A: inactive

Q: And the Activity (Mus musculus [27])?
A: inactive

Q: What about the Activity (Mus musculus [28]) of the same compound?
A: Non-toxic

Source: ChEMBL document CHEMBL1909525, “Synthesis and anticonvulsant activity of novel 2,6-diketopiperazine derivatives. Part 1: perhydropyrrole[1,2-a]pyrazines” (Eur J Med Chem, 2011)
